Assay results: ChEMBL document CHEMBL1777725, “New class of potent antitumor acylhydrazone derivatives containing furan” (Eur J Med Chem, 2010)

Experiments:
HL-60 = assay: Growth inhibition of human HL60 cells at 10 uM after 48 hrs by MTT assay; format: functional; conditions: HL-60, 48 h, read-out: GI
Procedure, shortened: (§1)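 Exponentially growing cells at 1–2.5 ×10⁴ cells/mL, in humidified 5% CO₂, were seeded into 96-well plates. After 24 h, medium containing compound at various concentrations was added, and cells were incubated 48 h. Controls received RPMI-1640 medium only. Viable cell number was read by MTT at 570 nm for HL-60, and by SRB at 540 nm for Bel-7402, BGC-823 and KB.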

KB [1] = assay: Growth inhibition of human KB cells at 10 uM after 48 hrs by SRB assay; format: functional; conditions: read-out: GI; procedure, shortened: as §1
Bel-7402 [2] = assay: Antitumor activity against human Bel7402 cells after 48 hrs by SRB assay; format: functional, cell-based; conditions: Bel-7402, 48 h; procedure, shortened: as §1
BGC-823 [3] = assay: Growth inhibition of human BGC823 cells at 10 uM after 48 hrs by SRB assay; format: functional; conditions: BGC-823, 48 h, read-out: GI; procedure, shortened: as §1
KB [4] = assay: Antitumor activity against human KB cells after 48 hrs by SRB assay; format: functional, cell-based; procedure, shortened: as §1
Bel-7402 [5] = assay: Growth inhibition of human Bel7402 cells at 10 uM after 48 hrs by SRB assay; format: functional; conditions: Bel-7402, 48 h, read-out: GI; procedure, shortened: as §1
BGC-823 [6] = assay: Antitumor activity against human BGC823 cells after 48 hrs by SRB assay; format: functional, cell-based; conditions: BGC-823, 48 h; procedure, shortened: as §1

Structure (SMILES)	inhibition of growth at 10 µM (HL-60) [%]	inhibition of growth at 10 µM (KB [1]) [%]	IC50 (Bel-7402 [2]) [µM]	inhibition of growth at 10 µM (BGC-823 [3]) [%]	IC50 (KB [4]) [µM]	inhibition of growth at 10 µM (Bel-7402 [5]) [%]	IC50 (BGC-823 [6]) [µM]
COc1ccccc1/C=N/NC(=O)c1ccc(-c2ccc(F)cc2F)o1	27.4	59.5	24.6	66.8	> 40	53.1	81.6
O=C(N/N=C/c1cccc(Br)c1)c1ccc(-c2ccccc2F)o1	27.6	26.5		43.6		12.5	
O=C(N/N=C/c1ccccc1Cl)c1ccc(-c2ccc(F)cc2)o1	-3.22	19.3		32		4.81	
O=C(N/N=C/c1ccc(-c2ccc(F)cc2)o1)c1ccccc1O	-2.08	84.6	15.2	71.5	39	81.6	9.5
O=C(N/N=C/c1ccc(-c2ccc(F)cc2F)o1)c1ccccc1O	-9.5	61.8	19.3	68.4	55.3	63.4	46.6
Cc1cccc(/C=N/NC(=O)c2ccc(-c3ccccc3[N+](=O)[O-])o2)c1	9.54	10.3		31.4		6.66	
O=C(N/N=C/c1ccc(-c2ccc(Cl)cc2)o1)c1ccccc1	15.1	3.2		19.4		-7.17	
O=C(N/N=C/c1ccccc1O)c1ccc(-c2ccc(F)cc2)o1	13.1	53.9	50.3	74	> 40	40	180
COc1cccc2c1C(=O)c1c(O)c3c(c(O)c1C2=O)C[C@@](O)(C(=O)CO)C[C@@H]3O[C@H]1C[C@H](N)[C@H](O)[C@H](C)O1 [DOXORUBICIN]			5		5.8		4.8
O=C(N/N=C/c1ccccc1)c1ccc(-c2ccc(Cl)cc2)o1	25.8	17		33.7		2.28	
Cc1cccc(C(=O)N/N=C/c2ccc(-c3ccccc3[N+](=O)[O-])o2)c1	6.25	5.9		36.1		5.67	
O=C(N/N=C/c1ccc(O)cc1)c1ccc(-c2ccc(F)cc2)o1	1.07	11		46.3		10.6	
O=C(N/N=C/c1ccc(-c2ccccc2F)o1)c1ccc(Cl)cc1	6.13	4.62		31.5		2.96	
COc1ccccc1C(=O)N/N=C/c1ccc(-c2ccc(F)cc2F)o1	7.77	10.1		35.9		1.69	
O=C(N/N=C/c1ccccc1O)c1ccc(-c2ccc(F)cc2F)o1	43.1	75.2	8.3	79.1	> 40	91.8	9.6
O=C(N/N=C/c1ccc(-c2cccc(F)c2)o1)c1ccc(Br)cc1	25.9	26		46.7		28.2	
O=C(N/N=C/c1ccc(Cl)cc1)c1ccc(-c2ccccc2F)o1	6.49	11.3		32.6		16.9	
